From PubChem BioAssay
Hits are enriched below; roughly 2.6% of the tested compounds scored in any of these assays.
Platelet DG rel – modulates dense granule release in human platelets. human platelet-rich plasma, SFLLRN dense granule ATP release, luminescence. inhibition, %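 (compounds screened at 7.5 µM in platelet-rich plasma)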. 300,000 compounds, 0.22% hits;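 active means mean replicate score, as percent of positive control, at or above 50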
SENP1 FRET inh – blocks the human SENP1 SUMO protease catalytic domain. Q9P0U3. recombinant SENP1 catalytic domain, CyPet-SUMO1-YPet FRET cleavage. inhibition, % at 10 µM. 360,000 compounds, 0.21% hits. AID 624204;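 active means inhibition at least 30% at 10 µM, raw YFP signal under a set limit, fluorescence ratio 0.5 to 1.5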;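 further: 0% = enzyme with DMSO and 100% = no enzyme wells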
Target sequence (Q9P0U3 419-644 limits assumed): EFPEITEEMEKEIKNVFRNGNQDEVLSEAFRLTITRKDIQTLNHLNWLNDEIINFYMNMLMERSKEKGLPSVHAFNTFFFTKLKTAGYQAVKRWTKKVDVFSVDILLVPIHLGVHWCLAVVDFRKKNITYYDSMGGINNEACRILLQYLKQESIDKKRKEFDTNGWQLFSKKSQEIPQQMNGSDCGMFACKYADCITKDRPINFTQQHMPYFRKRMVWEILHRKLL
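system = hSENP1 catalytic domain, recombinant | reagent = SFCypet-SUMO1-SFYpet substrate at 25 nM | doses = one dose per compound, 10 µM, 0.5% DMSO | incubation = enzyme reaction for 50 min at room temperature, dark | measured by = FRET, CFP and YFP emission | controls = no-enzyme low, enzyme-DMSO high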
SENP7 block – inhibitors of human SENP7 protease; Q9BQF6; recombinant SENP7, Z-RLRGG-aminoluciferin luminescence, 40 min; inhibition, % at 5 µM; 330,000 compounds, 1.5% hits; AID 434973;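 active means inhibition above about 50% at the single test dose, limit read from the data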;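 further: plate controls were DMSO with enzyme for no effect and no enzyme buffer wells for full effect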
Target sequence (Q9BQF6 706-1050 limits assumed): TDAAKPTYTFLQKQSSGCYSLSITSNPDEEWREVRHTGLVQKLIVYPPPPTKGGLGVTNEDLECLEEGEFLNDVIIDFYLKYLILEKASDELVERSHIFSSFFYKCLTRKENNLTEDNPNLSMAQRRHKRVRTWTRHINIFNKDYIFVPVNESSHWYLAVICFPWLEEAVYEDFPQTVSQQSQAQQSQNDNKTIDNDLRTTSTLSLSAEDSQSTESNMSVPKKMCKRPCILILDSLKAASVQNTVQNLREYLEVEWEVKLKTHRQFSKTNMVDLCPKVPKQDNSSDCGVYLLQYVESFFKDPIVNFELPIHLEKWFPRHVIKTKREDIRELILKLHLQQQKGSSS
SENP6 inh – blocks the human protease SENP6; Q9GZR1; Recombinant SENP6 catalytic domain, aminoluciferin luminescence; inhibition, % at 10 µM; 330,000 compounds, 1.8% hits; AID 2599;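 active means inhibition above about 50% at the single tested dose, limit read from the data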;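 further: plate controls were DMSO wells with enzyme for no effect and DMSO wells lacking enzyme for full effect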
SENP8 block-1 – inhibitors of human SENP8 protease | recombinant SENP8, Nedd8 substrate fluorescence | inhibition, % at 20 µM | 360,000 compounds, 0.64% hits | AID 602440; in the data active means inhibition mostly above about 40%, no sharp cut-off; inactive means mostly below about 27%
SENP8 block-2 – blocks the human protease SENP8; Q96LD8; purified SENP8, Z-RLRGG-aminoluciferin cleavage, luminescence; inhibition, % at 10 µM; 330,000 compounds, 1.2% hits; AID 2540; in the data active means inhibition above about 50%
SENP8 conf – confirmation of human SENP8 protease inhibitors. AID 488912. inhibition, % at 12.5 µM. shares compounds with SENP7 block. 6,200 compounds, 40% hits. Recombinant SENP8, Z-RLRGG-aminoluciferin luminescence, 60 min;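 active means mean inhibition across replicates above about 50%, limit read from the data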
SENP6 conf – human SENP6 inhibition, confirmed; inhibition, % at 12.5 µM; 6,200 compounds, 58% hits; shares compounds with SENP7 block; recombinant SENP6, Z-RLRGG-aminoluciferin luminescence; AID 488915
SENP7 conf – human SENP7 inhibition, confirmed; AID 488917; 6,200 compounds, 69% hits; shares compounds with SENP7 block; inhibition, % at 12.5 µM; recombinant SENP7, Z-RLRGG-aminoluciferin luminescence, 40 min
Casp3 select – inhibits human caspase-3 in SENP selectivity test | shares compounds with SENP7 block | purified caspase-3, Z-DEVD-aminoluciferin luminescence, 60 min | inhibition, % at 12.5 µM | 6,200 compounds, 60% hits | AID 488918;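 active means mean inhibition above about 50%, limit read from the data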;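 further: plate controls were enzyme with DMSO for no effect and wells without caspase-3 for full effect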
Luc interf – counter-screen for SENP inhibitors: luminescence interference | shares compounds with SENP7 block | Pre-incubated SENP8/Z-RLRGG-aminoluciferin, luciferase luminescence interference | inhibition, % at 12.5 µM | 6,200 compounds, 39% hits | AID 488919;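 active means mean inhibition above about 50% when retested at one dose, limit read from the data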;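 further: plate controls were DMSO wells with completed reaction for no effect and substrate without enzyme for full effect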
Numbers without * were called inactive; i = inactive; nt = no result given.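 How the source made its calls, unless noted: active means mean inhibition above about 50% in the one-dose retest (limit read from the data); inactive means the rest.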

SMILES	Platelet DG rel	SENP1 FRET inh	SENP7 block	SENP6 inh	SENP8 block-1	SENP8 block-2	SENP8 conf	SENP6 conf	SENP7 conf	Casp3 select	Luc interf
COC(=O)c1ccc(COc2ccc3c4c(c(=O)oc3c2)CCC4)o1	1	-9	58*	77*	-126	70*	14	17	3	1	-5
N#Cc1c(NC(=O)c2ccccc2)sc2c1CCC2	7	-26	27	63*	4	18	-21	12	18	4	-2
N#C/C(=C\c1c(N2CCC(C(N)=O)CC2)nc2ccccn2c1=O)S(=O)(=O)c1ccc(Cl)cc1	3	-35	-9	3	-32	-10	nt	nt	nt	nt	nt
C(=N\Nc1nc(-c2ccccc2)cs1)/c1cccs1	2	0	2	64*	-68	31	63*	65*	88*	33	0
COCCN=c1scc(-c2ccco2)n1/N=C/c1ccc(O)c(O)c1O	nt	14	-2	-37	36	-3	nt	nt	nt	nt	nt
O=C(CNc1cccc(S(=O)(=O)N2CCCC2)c1)Nc1cccc(C(F)(F)F)c1	nt	1	-5	2	7	0	nt	nt	nt	nt	nt
CCOC(=O)C1CCN(C(=O)c2cc3cc4ccc(C)cc4nc3o2)CC1	14	2	0	18	-111	-1	nt	nt	nt	nt	nt
Cc1noc(C)c1NC(=O)N(C)C[C@@H]1Oc2ccc(NC(=O)C3CCCCC3)cc2C(=O)N([C@@H](C)CO)C[C@H]1C	nt	-1	1	0	17	11	nt	nt	nt	nt	nt
CCCCNC(=O)Nc1ncn[nH]1	2	1	4	13	17	1	nt	nt	nt	nt	nt
O=c1oc(-c2ccccc2)nc2sc3c(c12)CCCC3	-8	-15	96*	94*	-35	92*	62*	48	40	81*	33
CCOC(=O)c1nn(-c2ccc3c(c2)OCCO3)cc1O	12	1	28	2	-370	20	nt	nt	nt	nt	nt
COc1cccc(NC(=O)Nc2ccc3c(c2)nc(C)n3C)c1	24	0	90*	91*	8	78*	86*	85*	98*	94*	86*
O=C(N/N=C/c1cc([N+](=O)[O-])ccc1O)c1ccncc1	3	-85	41	23	-2	1	nt	nt	nt	nt	nt
CCOC(=O)C1=CC[C@@H](c2ccccc2)N(S(=O)(=O)c2ccc(C)cc2)[C@H]1C#N	nt	2	nt	nt	4	nt	nt	nt	nt	nt	nt
CCCCCN(C(=O)CCC(=O)OCc1cccc(Br)c1)c1c(N)n(CCCC)c(=O)[nH]c1=O	35	-2	2	2	4	12	nt	nt	nt	nt	nt
COc1ccc(-n2nc(C(=O)NCC(=O)NCCC3=CCCCC3)c3ccccc3c2=O)cc1	1	2	2	-19	-206	-11	nt	nt	nt	nt	nt
COc1ccc(CCn2c(N)c(C#N)c3nc4ccccc4nc32)cc1OC	-1	-103	46	62*	-446	54*	-2	22	4	6	2
Cc1cc(C(=O)Nc2ccc(S(=O)(=O)N3CCCC3)cc2)no1	-1	-2	-2	13	15	-5	nt	nt	nt	nt	nt
C=CCN(C(=O)CSc1nc2ccsc2c(=O)n1Cc1ccc(C(=O)O)cc1)c1ccccc1	nt	1	nt	nt	5	nt	nt	nt	nt	nt	nt
COc1ccc(S(=O)(=O)N(CC(=O)NN=C2CCN(C)CC2)c2cc(Cl)ccc2OC)cc1OC	2	-1	0	10	12	-6	nt	nt	nt	nt	nt
Cc1ccc(NC2=C(N3CCCCC3)C(=O)c3ccccc3C2=O)cc1	10	-108	-21	66*	82*	52*	8	90*	74*	95*	10
O=C(O/N=C1\CCCc2ccccc21)c1cccc(Cl)c1	-1	3	82*	83*	5	46	66*	64*	90*	65*	43
CCOC(=O)c1sc(NC(=O)c2cc3ccccc3o2)nc1C	7	0	34	-36	-402	10	nt	nt	nt	nt	nt
CC(C)c1ccc(NC(=S)Nc2cccc3ccccc23)cc1	12	-34	8	43	-396	33	nt	nt	nt	nt	nt
Cc1ccc2c(c1)C(N1CCCC1=O)CC(c1ccco1)N2 (stereo unspecified)	14	-18	-8	94*	-473	95*	22	82*	100*	95*	17
SMILES	Platelet DG rel	SENP1 FRET inh	SENP7 block	SENP6 inh	SENP8 block-1	SENP8 block-2	SENP8 conf	SENP6 conf	SENP7 conf	Casp3 select	Luc interf
O=C(Nc1cccnc1Cl)c1cc2ccccc2o1	-1	4	63*	70*	14	50	60*	61*	89*	81*	72*
COc1ccc(C(=O)Nc2ccc(-c3n[nH]c(=S)o3)cc2)cc1OC	-5	0	19	-6	-334	4	nt	nt	nt	nt	nt
CCc1nc(SCC(=O)Nc2ccc(F)cc2)c2c(=O)n(C)c(=O)n(C)c2n1	9	0	-5	0	-2	0	nt	nt	nt	nt	nt
O=c1oc(-c2cccs2)nc2scc(-c3cccs3)c12	16	-72	-26	-22	-121	-17	nt	nt	nt	nt	nt
Fc1ccc(-c2nnc(NC3=NCCCCC3)o2)cc1	64*	2	98*	91*	19	89*	11	95*	102*	98*	75*
COc1ccc(NC(=O)c2nc3ccccc3s2)cc1	10	0	97*	95*	9	95*	4	98*	102*	94*	75*
CS/C(Nc1cc(Cl)ccc1Cl)=C(/C#N)C(=O)c1ccco1	3	-7	89*	97*	11	94*	92*	94*	98*	91*	97*
Cc1ccc(S(=O)(=O)N2CCC(C(=O)NC3CC(C)(C)NC(C)(C)C3)CC2)cc1C	-3	0	0	-9	10	3	nt	nt	nt	nt	nt
Cc1csc(NC(=O)c2ccc3nc[nH]c3c2)n1	-1	2	78*	82*	1	69*	12	75*	95*	88*	74*
O=[N+]([O-])c1ccccc1NCCNc1ncc(C(F)(F)F)cc1Cl	-5	3	-1	-15	30	-15	nt	nt	nt	nt	nt
O=C(/C=C/Nc1ccc(Oc2ccccc2)cc1)c1ccco1	53*	-20	98*	95*	-241	95*	32	98*	102*	95*	19
C=CCOC(=O)c1sc(NC(=O)c2ccco2)nc1C	4	0	56*	49	-43	15	12	16	18	31	5
